Rows were chosen to be rich in hits. Some 3.1% of all compounds tested hit in one or more screens of this group.
PAFAH2 inh: inhibitors of human PAFAH2 | AID 492956 | recombinant PAFAH2, FP-rhodamine activity probe, fluorescence polarization | inhibition, % at 3.39 µM | Q99487 | 0.99% of 340,000 active;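 active = inhibition above the mean over all tested compounds plus 3 SD, cut at about 30% in these data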;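 note: inhibitors block probe labeling of enzyme so polarization drops; 0% = enzyme with DMSO and 100% = wells lacking PAFAH2 protein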
PAFAH1B2 FP inh: PAFAH1B2 (human) inhibition. P68402. recombinant PAFAH1B2, FP-rhodamine activity probe, fluorescence polarization. inhibition, % at 3.39 µM. 1.2% of 340,000 active;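 active = inhibition above the mean of all tested compounds plus 3 SD, cut at about 24% in these data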;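 note: 0% = enzyme with DMSO and 100% = wells lacking PAFAH1B2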
pPAFAH inh: pPAFAH (human) enzyme inhibition | recombinant pPAFAH, FP-rhodamine probe fluorescence polarization | 1.5% of 330,000 active | Q13093 | inhibition, % at 3.39 µM;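 active = inhibition above the mean inhibition across the screen plus 3 SD, cut at about 25% in these data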;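 note: inhibitors block binding of the rhodamine activity-based probe so polarization drops; 0% = enzyme with DMSO and 100% = wells lacking pPAFAH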
PAFAH1B3 FP inh: PAFAH1B3 (human) inhibition | 0.28% of 340,000 active | recombinant PAFAH1B3, FP-rhodamine probe, fluorescence polarization | inhibition, % at 3.39 µM;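 active = inhibition above the screen-wide average of all tested compounds plus 3 SD, cut at about 25% in these data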;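 note: 0% = enzyme with DMSO only and 100% = wells lacking PAFAH1B3 protein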
Apaf1 inhib: inhibitors of human Apaf-1 apoptosome. reconstituted apoptosome caspase-3 activity, DEVD-Rh110 fluorescence. inhibition, % at 20 µM. 0.71% of 330,000 active; active = inhibition of at least 40% at 20 µM;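 note: plate controls were DMSO wells for no effect and DEVD-CHO caspase inhibitor wells for full effect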
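System – cell-free apoptosome with Apaf-1, procaspase-3 and caspase-9 · Buffer or medium – pH 7.5 Hepes buffer with CHAPS, BSA, DTT · Also added – cytochrome c with DEVD-Rh110 · Times – 30 min compound preincubation, 50 min activation, room temperature · Technique – Rh110 fluorescence intensity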
The depositor's hits bear a star; . = no result shown.

SMILES	PAFAH2 inh	PAFAH1B2 FP inh	pPAFAH inh	PAFAH1B3 FP inh	Apaf1 inhib
CC(=O)N1CCSc2ccc(S(=O)(=O)Nc3ccc(C)cc3)cc21	12	8	25*	2	0
C/C(=N\OC(=O)c1ccccc1)c1cc(-c2ccc(Cl)cc2)no1	-4	2	2	2	13
Cc1ccc(Nc2c(-c3ccccn3)nc3ccc(C)cn23)cc1	-3	8	28*	5	11
CCOC(=O)CC1(NC(=O)C2CCC(=O)N(CCc3ccccc3)C2)CCCCC1 (configuration not stated)	12	5	4	6	3
O=c1[nH]c2cc3c(cc2cc1C(c1nnnn1Cc1ccccc1)N1CCCCCC1)OCCO3 (configuration not stated)	12	6	5	5	19
Cc1ccc(S(=O)(=O)Nc2ccc(-c3ccc4nncn4n3)cc2)cc1	11	11	-5	1	8
COc1ccc(S(=O)(=O)N2CCCOC2CNC(=O)C(=O)NCCc2ccco2)cc1C (configuration not stated)	-4	-1	5	9	-2
CCOC(=O)NN1C(=O)c2ccccc2NC1c1cccs1 (configuration not stated)	6	8	3	3	-7
Cc1ccc(C(=O)NCc2ccco2)cc1S(=O)(=O)N1CCOCC1	-2	4	-4	12	1
O=C(COC(=O)C1(c2ccccc2F)CCCC1)NCc1cccs1	3	7	4	11	6
CCOc1cc(CNCCc2ccc(S(N)(=O)=O)cc2)ccc1OCc1ccc(Cl)cc1	1	28*	0	3	6
COc1ccc2ccccc2c1C(=O)/C=C\c1ccoc1	6	1	27*	0	11
Cc1ccc(NC(=O)CSCC(=O)NNC(=O)c2ccoc2C)cc1	2	-1	-1	-1	0
C#CCOCCOCCOCCNc1nc(N2CCN(C(=O)CCCCCCCCCCNC(=O)Cn3cc(CCCCCN)nn3)CC2)nc(N2CCN(C(=O)CCCCCCCCCCNC(=O)[C@@H](CCSC)n3cc(CCO)nn3)CC2)n1	1	1	2	1	72*
CCc1ccc(C(=O)COC(=O)c2cc([N+](=O)[O-])ccc2N2CCOCC2)cc1	2	0	12	5	22
O=C(CN1c2ccccc2Sc2ccccc21)NNC(=S)Nc1ccc(Cl)cc1Cl	4	-2	34*	-3	25
Cc1ccc(CS(=O)(=O)CCC(=O)NCc2ccccc2Cl)cc1	-6	8	29*	6	-1
O=C(Nc1cc(Cl)ccc1-n1cncn1)C1CC1	-1	-4	0	9	-3
CCOC(=O)C1(CCOc2ccccc2)CCN(Cc2cccc(OC)c2OC)CC1	5	-3	-5	2	7
Cc1cccc(C2=NN(c3ccc(Br)cc3)[C@@H](C(=O)N3CCOC3=O)[C@@H]2c2ccc(F)cc2)c1	-2	-7	30*	6	-7
COC(=O)CCC/C=C1/SCC(NC(=O)c2ccccc2)C1=O (configuration not stated)	-8	1	26*	-5	-2
Cn1cccc1CC(=O)NNC(=S)Nc1ccc(Cl)cc1Cl	-7	9	26*	4	4
O=C(COC(=O)C1(c2ccc(F)cc2)CCCC1)N1CCc2ccccc21	-1	28*	-6	6	22
C=CCNC(=O)C(=O)Nc1ccc2c(c1)N(S(=O)(=O)c1cccs1)CCC2	-2	12	6	2	12
CCCCc1n[nH]c(=S)n1Cc1ccc(Cl)cc1	1	27*	3	5	-8
SMILES	PAFAH2 inh	PAFAH1B2 FP inh	pPAFAH inh	PAFAH1B3 FP inh	Apaf1 inhib
Cc1ccc(S(=O)(=O)n2cccc2C)cc1	.	.	1	.	-14
CCOC(=O)CC1(NC(=O)c2cc(COc3cccc(OC)c3)on2)CCCCC1	0	8	2	7	20
Cc1ccc(S(=O)(=O)Nc2ccc3c(c2)C(=O)N([C@H](C)CO)C[C@H](C)[C@@H](CN(C)C(=O)Nc2ccc(C(F)(F)F)cc2)O3)cc1	7	8	25*	4	9
COc1ccc(NC(=O)CN(C)CC(=O)NCC2CCCCC2)cc1	3	4	.	12	2
COc1cc(C=O)ccc1OCCOCCOc1cc(C)ccc1Cl	-7	-1	3	-1	17
COc1ccc(-c2oc(=O)c3cc(OC)c(OC)cc3c2-c2ccc3c(c2)OCO3)cc1	-6	0	27*	-7	14
Cc1cc(=O)oc2c3c(cc(OCC(=O)N[C@@H](CC(C)C)C(=O)O)c12)OC(C)(C)CC3	13	35*	0	4	9
O=C(CCl)N1CCN(S(=O)(=O)Cc2ccccc2)CC1	0	-3	-4	3	12
CN(Cc1ccccc1)C(=O)c1ccc(NC(=O)Cc2ccc(NC(=O)C3CCCN(C(=O)C4CC4)C3)cc2)cc1 (configuration not stated)	0	-4	.	5	.
COC(=O)C(=C/C=C/N1CCOCC1)C(=O)OC	.	.	25*	.	-2
O=C(OCC(=O)c1ccc(Cl)s1)c1cnccn1	8	3	26*	2	5
O=C(O)C(Cc1c[nH]c2ccccc12)NS(=O)(=O)c1ccccc1 (configuration not stated)	2	24*	2	0	-1
C=CCN=c1scc(C)n1/N=C/c1ccc(O)c(O)c1	10	6	34*	12	7
COc1ccc(-c2c(-c3ccccc3OC)sc3ccccc23)cc1	1	-3	-2	6	6
CC(C)N1CC=C2C(C#N)=C(N)C(C#N)(C#N)[C@H](c3ccoc3)[C@H]2C1	.	.	29*	.	.
CCC(=O)OC1(C(C)=O)CCC2C3CCC4=CC(=O)CCC4(C)C3CCC21C (configuration not stated)	-5	-2	.	1	.
Cc1ccc2cc(C(c3nnnn3CC3CCCO3)N3CCc4ccccc4C3)c(=O)[nH]c2c1 (configuration not stated)	-3	6	0	11	87*
Cc1cccc2cc(C(c3nnnn3CC3CCCO3)N3CCc4ccccc4C3)c(=O)[nH]c12 (configuration not stated)	.	.	2	.	79*
Cc1ccc(CN(C(=O)COc2ccc(Br)cc2)C2CCS(=O)(=O)C2)o1 (configuration not stated)	1	6	10	3	-2
O=C(NC1CCCCC1)c1nn2c(C(F)(F)F)cc(-c3ccco3)nc2c1Br	4	1	0	3	9
CC1Nc2ccccc2C(=O)N1NS(C)(=O)=O (configuration not stated)	21	3	28*	5	-6
Cc1nc2cc(Cl)ccc2n1-c1ccccc1	5	6	25*	1	10

High-throughput results: PubChem, several laboratories
